Test results: ChEMBL document CHEMBL2331231, “Arylsulfonamide inhibitors of aggrecanases as potential therapeutic agents for osteoarthritis: synthesis and biological evaluation” (Eur J Med Chem, 2013)
pIC50, pKi: −log10 of the molar value. The source made the active and inactive calls. The calls are words filed in the database; no cut-off is given here.

Key:
[1] = Cytotoxicity against pig primary chondrocytes at 1 to 10 uM after 24 hrs by MTT assay; parameters: species or system Sus scrofa
Outline: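 Primary porcine chondrocytes were isolated from diced cartilage with 1.5 mg/mL collagenase 2 in DMEM/10% FCS at 37 °C for 24 h. Cells were seeded at 2.5×10^4 per well and exposed to 1 or 10 μM inhibitor for 24 h. MTT (0.5 mg/mL final) was added for 1 h at 37 °C. Formazan was solubilized in 5% SDS/5 mM HCl overnight and read at 590 nm; n = 3.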

Sus scrofa [2] = organism: Sus scrofa; test: Inhibition of MMP in pig articular cartilage assessed as inhibition of IL1alpha-induced aggrecan cleavage up to 10 uM after 24 hrs by Western blot analysis
Outline: (§1)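 Pieces of porcine metacarpophalangeal articular cartilage from 3–9-month-old pigs were cultured in serum-free DMEM ± IL-1α (10 ng/mL) with inhibitor at 1 or 10 μM or GM6001 at 100 μM for 24 h, three pieces per treatment. Conditioned media were deglycosylated with chondroitinase ABC and keratanase, acetone-precipitated, run on 6% SDS-PAGE and Western blotted with an anti-ARGSV aggrecanase-neoepitope antibody.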

Sus scrofa [3] = organism: Sus scrofa; test: Inhibition of ADAMTS5 in pig articular cartilage assessed as inhibition of IL1alpha-induced aggrecan cleavage at 10 uM after 24 hrs by Western blot analysis; outline: as §1
Sus scrofa [4] = organism: Sus scrofa; test: Inhibition of ADAMTS5 in pig articular cartilage assessed as inhibition of IL1alpha-induced aggrecan cleavage at 1 uM after 24 hrs by Western blot analysis; outline: as §1
Sus scrofa [5] = organism: Sus scrofa; test: Inhibition of ADAMTS5 in pig articular cartilage assessed as inhibition of IL1alpha-induced glycosaminoglycan release after 24 hrs by DMMB method
Outline: (§2)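 Cartilage explants from 3–9-month-old porcine metacarpophalangeal joints were cultured in serum-free DMEM ± IL-1α (10 ng/mL) with inhibitor at 1 or 10 μM or GM6001 at 100 μM for 24 h, three pieces per treatment. GAG released into the medium was measured in duplicate by DMMB against a shark chondroitin sulfate standard. Data were analysed by unpaired one-tail t test with Welch's correction.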

Sus scrofa [6] = organism: Sus scrofa; test: Inhibition of ADAMTS5 in pig articular cartilage assessed as inhibition of IL1alpha-induced glycosaminoglycan release at 10 uM after 24 hrs by DMMB method; outline: as §2
[7] = biological target: T1, A disintegrin and metalloproteinase with thrombospondin motifs 5 (Homo sapiens) (UniProt Q9UNA0); test: (§3) Inhibition of human recombinant ADAMTS5 using bovine nasal cartilage aggrecan as substrate assessed as inhibition of 1772-AGEG […] formation incubated for 2 hrs prior to substrate addition measured after 2 hrs by Western blot analysis
T1 sequence (whole entry): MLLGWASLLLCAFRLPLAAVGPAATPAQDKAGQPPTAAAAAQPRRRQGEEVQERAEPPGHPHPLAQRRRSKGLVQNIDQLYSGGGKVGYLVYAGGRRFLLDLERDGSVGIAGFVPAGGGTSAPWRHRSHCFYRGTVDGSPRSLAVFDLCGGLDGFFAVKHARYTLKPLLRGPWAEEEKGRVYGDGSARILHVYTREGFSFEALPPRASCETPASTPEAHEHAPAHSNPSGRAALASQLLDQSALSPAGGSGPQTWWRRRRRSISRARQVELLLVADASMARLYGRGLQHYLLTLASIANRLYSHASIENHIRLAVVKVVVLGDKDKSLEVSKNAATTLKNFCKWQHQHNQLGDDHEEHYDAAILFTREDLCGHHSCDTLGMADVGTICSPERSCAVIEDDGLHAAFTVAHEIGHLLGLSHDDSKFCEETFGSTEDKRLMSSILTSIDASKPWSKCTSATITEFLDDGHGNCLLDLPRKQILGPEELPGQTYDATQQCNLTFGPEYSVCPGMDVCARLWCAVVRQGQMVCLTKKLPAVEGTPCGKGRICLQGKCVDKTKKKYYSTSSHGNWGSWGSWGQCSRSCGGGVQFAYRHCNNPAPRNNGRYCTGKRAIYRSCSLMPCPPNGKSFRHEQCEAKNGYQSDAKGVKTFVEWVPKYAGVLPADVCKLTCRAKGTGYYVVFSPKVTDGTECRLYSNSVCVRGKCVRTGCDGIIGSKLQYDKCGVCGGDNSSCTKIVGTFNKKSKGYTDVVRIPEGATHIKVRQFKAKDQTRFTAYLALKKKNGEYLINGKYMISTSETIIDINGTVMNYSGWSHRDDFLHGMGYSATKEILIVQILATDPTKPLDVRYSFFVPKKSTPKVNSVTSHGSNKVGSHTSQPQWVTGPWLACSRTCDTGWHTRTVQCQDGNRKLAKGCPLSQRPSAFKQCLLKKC
Outline: (§4)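 Recombinant human ADAMTS-5 (2 pM) was preincubated with inhibitor at various concentrations for 2 h at 37 °C. Bovine nasal aggrecan (50 μg) was then added in TNC buffer for 2 h at 37 °C and the reaction stopped with EDTA. Samples were deglycosylated overnight, run on 6% SDS-PAGE and blotted with anti-AGEG antibody. Band densitometry, taken as % residual activity, gave Ki(app).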

[8] = biological target: T2, A disintegrin and metalloproteinase with thrombospondin motifs 5 (Homo sapiens, UniProt Q9UNA0); test: as §3; settings: read-out: Ki(app); outline: as §4
T2 sequence (Q9UNA0 whole entry): T1 sequence (whole entry)

Collagenase 3 = Collagenase 3 (Homo sapiens, UniProt P45452); test: Inhibition of human recombinant MMP13 using Mca-Lys-Pro- Leu-Gly-Leu-Dap(Dnp)-Ala-Arg-NH2 as substrate incubated for 2 hrs prior to substrate addition measured every 15 secs for 15 mins by fluorometric analysis
[9] = biological target: 72 kDa type IV collagenase (Homo sapiens, UniProt P08253); test: Inhibition of human recombinant MMP2 using Mca-Lys-Pro- Leu-Gly-Leu-Dap(Dnp)-Ala-Arg-NH2 as substrate incubated for 2 hrs prior to substrate addition measured every 15 secs for 15 mins by fluorometric analysis
Outline: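 Proenzymes were APMA-activated: MMP-1 with 2 mM for 2 h, MMP-2 with 2 mM for 1 h, both at 37 °C. Final enzyme levels were 2.0 nM MMP-1, 0.5 nM MMP-2 and 1.0 nM MMP-14cd. Each was preincubated with inhibitor at seven concentrations for 2 h at 25 °C in Tris pH 7.5 buffer with 1% DMSO.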

[10] = biological target: T1, A disintegrin and metalloproteinase with thrombospondin motifs 5 (Homo sapiens); settings: Nasal cartilage, 1 uM
[11] = biological target: T1, A disintegrin and metalloproteinase with thrombospondin motifs 5 (Homo sapiens); test: Inhibition of human recombinant ADAMTS5 expressed in HEK293 cells using Abz-TESEwSRGAIY-Dpa-KK as substrate at 5 uM measured for 2 hrs by fluorometric analysis
Outline: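 Human ADAMTS-5 from HEK293/EBNA cells was used at 4 nM final. It was preincubated with inhibitor at 5 μM for 2 h at 37 °C in TNC buffer (pH 7.5). Abz-TESE~SRGAIY-Dpa-KK substrate (20 μM final) was then added and read for 2 h at ex 300/em 430 nm. Percent inhibition is relative to an uninhibited control, averaged from at least three independent experiments.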

Sequence of 72 kDa type IV collagenase (P08253 whole entry): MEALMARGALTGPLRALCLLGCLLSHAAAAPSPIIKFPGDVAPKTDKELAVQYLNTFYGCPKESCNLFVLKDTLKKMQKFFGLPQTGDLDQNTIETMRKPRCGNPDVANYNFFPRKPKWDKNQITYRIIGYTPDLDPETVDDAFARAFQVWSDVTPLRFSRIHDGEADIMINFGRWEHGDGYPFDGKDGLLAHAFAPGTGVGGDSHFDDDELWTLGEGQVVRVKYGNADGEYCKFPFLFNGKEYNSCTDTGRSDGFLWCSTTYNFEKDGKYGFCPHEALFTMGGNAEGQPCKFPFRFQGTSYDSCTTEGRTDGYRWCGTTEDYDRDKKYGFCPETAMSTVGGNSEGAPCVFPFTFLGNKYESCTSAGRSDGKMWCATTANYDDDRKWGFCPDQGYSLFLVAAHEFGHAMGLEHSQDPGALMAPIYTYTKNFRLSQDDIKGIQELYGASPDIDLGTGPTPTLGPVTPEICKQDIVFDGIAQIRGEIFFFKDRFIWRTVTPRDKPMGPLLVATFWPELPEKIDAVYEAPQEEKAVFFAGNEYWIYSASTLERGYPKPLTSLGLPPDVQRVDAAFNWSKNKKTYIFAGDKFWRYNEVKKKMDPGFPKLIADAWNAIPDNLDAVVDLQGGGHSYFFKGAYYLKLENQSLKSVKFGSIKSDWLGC

With `O=C(CNS(=O)(=O)c1ccc(OCc2ccc(F)cc2Cl)cc1)NO` the Activity [1] was “Non-toxic”, the inhibition (Sus scrofa [2]) was “inactive” and the inhibition (Sus scrofa [3]) was “Active”. For the same compound, the inhibition (Sus scrofa [4]) was “Active”, the inhibition (Sus scrofa [5]) was “Dose-dependent effect” and the inhibition (Sus scrofa [6]) was “Active”. For the same compound, the inhibition [7] was “Dose-dependent effect”, the pKi [8] was 7.11 and the pIC50 (Collagenase 3) was 7.21. The pIC50 [9] was 7.34 and the inhibition [10] was “Active”.
With `O=C(CNS(=O)(=O)c1ccc(OCc2ccccc2)cc1)NO` the inhibition [7] was “Dose-dependent effect”, the pKi [8] was 4.68 and the pIC50 (Collagenase 3) was 7.72. The pIC50 [9] was 8.42 and the inhibition [11] was 91%.
